Experimental data taken from ChEMBL document CHEMBL4368908 (J Med Chem, 2019).
pIC50: −log10 of the molar value. Activity calls are given as the source filed them. The rule behind the calls is not given here.

What was measured:
[1] = molecular target: T1, Inositol hexakisphosphate kinase 2 (Homo sapiens, UniProt Q9UHH9); assay: Inhibition of human IP6K2 using insP6 as substrate preincubated for 15 mins followed by substrate and measured after 30 mins by TR-FRET assay
T1 sequence (Q9UHH9 whole entry): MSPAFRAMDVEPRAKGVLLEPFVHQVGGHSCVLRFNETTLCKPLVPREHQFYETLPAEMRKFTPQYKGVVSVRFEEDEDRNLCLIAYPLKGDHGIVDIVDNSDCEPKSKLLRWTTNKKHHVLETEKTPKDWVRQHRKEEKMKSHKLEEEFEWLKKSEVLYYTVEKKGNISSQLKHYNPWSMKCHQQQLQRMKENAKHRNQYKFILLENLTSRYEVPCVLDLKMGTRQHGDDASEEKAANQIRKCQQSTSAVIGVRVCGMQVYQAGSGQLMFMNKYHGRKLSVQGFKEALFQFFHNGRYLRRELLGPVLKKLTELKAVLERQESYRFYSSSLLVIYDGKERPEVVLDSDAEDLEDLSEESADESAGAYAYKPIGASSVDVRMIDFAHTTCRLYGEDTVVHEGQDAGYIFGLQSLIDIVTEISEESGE

[2] = molecular target: T2, Inositol polyphosphate multikinase (Homo sapiens, UniProt Q8NFU5); assay: Inhibition of human IPMK using insP3 as substrate preincubated for 15 mins followed by substrate and measured after 30 mins by TR-FRET assay
Homo sapiens = species on record: Homo sapiens; assay: Selectivity ratio of IC50 for human IPMK to IC50 for human IP6K2
Procedure, shortened: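 Recombinant human IPMK (12 nM) or IP6K2 (400 nM) equilibrated 15 min at room temperature with compound (10-point, 0.005–100 μM, 1% DMSO) in 50 mM HEPES pH 7.5, 0.01% Brij-35, 10 mM MgCl₂, 1 mM EGTA. Reaction started with 10 μM ATP plus 10 μM InsP₃ (IPMK) or InsP₆ (IP6K2), run 30 min. ADP detected by Adapta TR-FRET. IC50 from 4-parameter fit.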

HCT-116 [3] = assay: Down regulation of insp5 levels in human [3H]-inositol-labelled HCT116 cells at 10 uM after 3.5 hrs by HPLC analysis; assay type: functional, cell-based
Procedure, shortened: (§1)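 HCT116 cells labelled with [3H]inositol at 20 μCi/ml, then treated 3.5 h with 10 μM flavonoid in DMSO (final 0.1%; vehicle controls). Quenched with PCA; extracted [3H]InsP5, InsP6 and InsP7 resolved by CarboPac HPLC and quantified as peak DPM relative to DMSO control.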

[4] = molecular target: T2, Inositol polyphosphate multikinase; assay: Inhibition of IPMK in human [3H]-inositol-labelled HCT116 cells assessed as reduction in insp5 levels at 10 uM after 3.5 hrs by HPLC analysis relative to control; procedure, shortened: as §1
[5] = molecular target: T2, Inositol polyphosphate multikinase; assay: Inhibition of IPMK in [3H]-inositol-labelled HEK293 cells assessed as reduction in insp5 levels at 2.5 uM after 3.5 hrs by HPLC analysis relative to control; assay type: cell-based
Procedure, shortened: (§2)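 HEK293 cells labelled with [3H]inositol (20 μCi/ml), treated 3.5 h with 2.5 μM flavonoid in DMSO (final 0.1%; vehicle controls). PCA-quenched extracts analysed by CarboPac HPLC for InsP5, InsP6, InsP7 relative to DMSO control. Means ± SE, n=3; Dunnett's one-way ANOVA.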

HEK293 = assay: Down regulation of insp5 levels in [3H]-inositol-labelled HEK293 cells at 2.5 uM after 3.5 hrs by HPLC analysis; assay type: functional, cell-based; conditions: Homo sapiens; procedure, shortened: as §2
[6] = molecular target: RAC-alpha serine/threonine-protein kinase (Homo sapiens) (UniProt P31749); assay: Effect on AKT activity in human HCT116 cells assessed as AKT phosphorylation at T308 residues at 2.5 uM after 3 hrs by Western blot analysis; assay type: cell-based
Procedure, shortened: (§3)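 Cells (3T3-L1 preadipocytes 2 days post-confluent; HCT116 1 day post-confluent) treated 3 h with 2.5 μM flavonoid in DMSO (final DMSO 0.1%, vehicle control). Lysed in Tris pH 7.4/NaCl/Triton X-100 with protease-phosphatase inhibitors; 20 μg protein by SDS-PAGE and immunoblot for phospho-AKT T308 and total AKT. pAKT/total AKT ratio normalized to sum of ratios per gel; Dunnett's one-way ANOVA versus DMSO.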

[7] = molecular target: RAC-alpha serine/threonine-protein kinase (Mus musculus) (UniProt P31750); assay: Activation of AKT activity in mouse 3T3-L1 cells assessed as increase in AKT phosphorylation at T308 residues at 2.5 uM after 3 hrs by Western blot analysis; assay type: cell-based; procedure, shortened: as §3
[8] = molecular target: T3, Inositol hexakisphosphate kinase 2 (Mus musculus) (UniProt Q80V72); assay: Inhibition of IP6K2 in mouse 3T3-L1 cells assessed as AKT phosphorylation at T308 at 1 uM after 3 hrs by Western blot analysis; assay type: cell-based
T3 sequence (whole entry): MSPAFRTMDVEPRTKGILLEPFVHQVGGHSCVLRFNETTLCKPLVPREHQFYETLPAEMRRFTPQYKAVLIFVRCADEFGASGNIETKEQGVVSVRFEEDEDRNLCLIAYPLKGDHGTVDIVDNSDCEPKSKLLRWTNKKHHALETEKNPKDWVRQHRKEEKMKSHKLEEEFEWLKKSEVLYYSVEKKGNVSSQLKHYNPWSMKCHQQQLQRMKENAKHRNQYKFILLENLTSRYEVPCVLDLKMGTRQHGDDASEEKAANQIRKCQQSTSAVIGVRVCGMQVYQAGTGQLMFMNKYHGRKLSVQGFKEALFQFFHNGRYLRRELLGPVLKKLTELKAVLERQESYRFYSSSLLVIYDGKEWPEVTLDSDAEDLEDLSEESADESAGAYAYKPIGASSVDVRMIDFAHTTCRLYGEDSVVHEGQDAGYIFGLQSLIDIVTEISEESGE
Procedure, shortened: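 TNP reference treatment: 2-day post-confluent 3T3-L1 preadipocytes given 1 μM TNP in DMSO (final 0.1%) for 3 h. Lysates (20 μg protein) immunoblotted for phospho-AKT T308 and total AKT. pAKT/total AKT ratio normalized to sum of ratios per gel; one-way ANOVA (Dunnett) versus DMSO vehicle.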

[9] = molecular target: T2, Inositol polyphosphate multikinase; assay: Inhibition of IPMK in human [3H]-inositol-labelled HCT116 cells assessed as reduction in insp5 levels at 2.5 uM up to 200 mins by HPLC analysis relative to control
Procedure, shortened: (§4)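 Time course: HCT116 cells prelabelled with [3H]inositol (20 μCi/ml) and treated with 2.5 μM flavonoid in DMSO (final 0.1%) for the indicated times. InsP5, InsP6 and InsP7 measured by CarboPac HPLC after PCA quench and extraction. Means ± SE, n=3–4.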

HCT-116 [10] = assay: Down regulation of insp5 levels in human [3H]-inositol-labelled HCT116 cells at 2.5 uM after 3.5 hrs by HPLC analysis; assay type: functional, cell-based
Procedure, shortened: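 HCT116 cells labeled with [³H]inositol (20 μCi/ml) were treated for 3.5 h with 2.5 μM flavonoid; compounds were added in DMSO, final 0.1%. Cells were PCA-quenched, and InsPs were extracted and resolved by CarboPac HPLC. Values are versus DMSO controls, n=3–4, by one-way ANOVA (Dunnett).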

[11] = molecular target: T2, Inositol polyphosphate multikinase; assay: Inhibition of IPMK in human [3H]-inositol-labelled HCT116 cells assessed as reduction in insp5 levels at 2.5 uM after 3.5 hrs by HPLC analysis relative to control
Procedure, shortened: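 [3H]inositol-labelled (20 μCi/ml) HCT116 cells exposed 3.5 h to 2.5 μM flavonoid in DMSO (final 0.1%). PCA quench, extraction and CarboPac HPLC of InsP5/InsP6/InsP7, compared with DMSO vehicle control. Means ± SE, n=3–4; Dunnett's one-way ANOVA versus DMSO.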

[12] = molecular target: RAC-alpha serine/threonine-protein kinase (Homo sapiens) (UniProt P31749); assay: Effect on AKT activity in human HCT116 cells assessed as AKT phosphorylation at T308 residues at 10 uM after 3 hrs by Western blot analysis; assay type: cell-based
[13] = molecular target: RAC-alpha serine/threonine-protein kinase (Mus musculus) (UniProt P31750); assay: Activation of AKT activity in mouse 3T3-L1 cells assessed as increase in AKT phosphorylation at T308 residues at 10 uM after 3 hrs by Western blot analysis; assay type: cell-based
HCT-116 [14] = assay: Down regulation of insp5 levels in human [3H]-inositol-labelled HCT116 cells at 2.5 uM up to 200 mins by HPLC analysis; assay type: functional, cell-based; procedure, shortened: as §4

Sequence of RAC-alpha serine/threonine-protein kinase (Homo sapiens) (P31749 whole entry): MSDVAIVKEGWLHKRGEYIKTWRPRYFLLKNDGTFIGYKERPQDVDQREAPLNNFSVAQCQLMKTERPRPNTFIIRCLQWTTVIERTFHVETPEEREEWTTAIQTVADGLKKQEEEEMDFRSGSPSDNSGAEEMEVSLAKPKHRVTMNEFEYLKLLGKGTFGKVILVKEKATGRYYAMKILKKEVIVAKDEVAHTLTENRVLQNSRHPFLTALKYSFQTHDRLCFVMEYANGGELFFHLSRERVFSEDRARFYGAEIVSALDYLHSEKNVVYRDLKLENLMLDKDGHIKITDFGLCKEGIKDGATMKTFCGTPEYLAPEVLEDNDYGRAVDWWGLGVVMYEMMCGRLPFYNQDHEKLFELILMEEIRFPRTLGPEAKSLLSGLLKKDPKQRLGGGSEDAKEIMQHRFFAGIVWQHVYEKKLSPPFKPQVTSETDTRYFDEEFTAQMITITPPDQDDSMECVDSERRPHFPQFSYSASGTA
T2 sequence (Q8NFU5 whole entry): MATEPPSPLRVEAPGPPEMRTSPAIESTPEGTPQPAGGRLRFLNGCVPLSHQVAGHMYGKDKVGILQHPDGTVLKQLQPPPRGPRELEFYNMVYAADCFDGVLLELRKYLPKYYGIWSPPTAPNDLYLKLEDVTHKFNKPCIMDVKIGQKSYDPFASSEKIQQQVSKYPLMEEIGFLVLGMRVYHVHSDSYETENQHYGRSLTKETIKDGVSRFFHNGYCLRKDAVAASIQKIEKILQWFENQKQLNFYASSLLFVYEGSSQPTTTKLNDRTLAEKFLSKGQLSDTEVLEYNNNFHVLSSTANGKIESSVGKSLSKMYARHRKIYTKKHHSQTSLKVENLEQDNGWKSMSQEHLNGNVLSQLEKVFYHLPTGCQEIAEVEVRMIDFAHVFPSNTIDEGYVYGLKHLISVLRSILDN
Sequence of RAC-alpha serine/threonine-protein kinase (Mus musculus) (P31750 whole entry): as the sequence (P31749 whole entry) above, with S2N, A50S, T100A, K112R, E117T, K389T, G410N, H415D counted along it

Compound	pIC50 [1]	pIC50 [2]	Ratio IC50 (Homo sapiens)	inhibition (HCT-116 [10])	inhibition [11]	also measured
O=c1cc(-c2ccc(O)c(O)c2)oc2ccccc12	4.94	< 4.52	> 2.6			
O=c1cc(-c2ccc(O)c(O)c2)oc2cccc(O)c12	5.10	< 4.52	> 3.8			
O=c1cc(-c2ccc(O)cc2)oc2cc(O)ccc12	4.74	< 4.52	> 1.6			
O=c1cc(-c2ccc(O)cc2)oc2cccc(O)c12	< 4.52	< 4.52				
O=c1cc(-c2ccc(O)cc2)oc2ccc(O)cc12	4.89	< 4.52	> 2.3			
COc1ccc(-c2cc(=O)c3c(O)cc(O)cc3o2)cc1O				inactive	inactive	inhibition (HCT-116 [3]): inactive; inhibition [4]: inactive; inhibition [5]: inactive; inhibition (HEK293): inactive; Activity [6]: inactive; Activity [7]: Active; inhibition [8]: Active; inhibition [9]: inactive
O=[N+]([O-])c1ccc(CNc2nc(NCc3cccc(C(F)(F)F)c3)nc3[nH]cnc23)cc1						Activity [12]: inactive; Activity [13]: Active
COc1ccc(-c2cc(=O)c3c(O)cc(O)cc3o2)cc1 [ACACETIN]	5.24	< 4.52	> 5.3			
O=c1cc(-c2ccc(O)cc2)oc2cc(O)cc(O)c12 [APIGENIN]	5.15	4.54	4.1			
O=C1C[C@@H](c2ccc(O)c(O)c2)Oc2cc(O)cc(O)c21 [ERIODICTYOL]	4.60	< 4.52	> 1.2			
COc1cc(O)c2c(=O)cc(-c3ccc(O)cc3)oc2c1 [GENKWANIN]	4.62	< 4.52	> 1.3			
COc1cc(-c2oc3cc(O)cc(O)c3c(=O)c2O)ccc1O [ISORHAMNETIN]	6.30	5.66	4.4	inactive	inactive	
O=c1c(O)c(-c2ccc(O)cc2)oc2cc(O)cc(O)c12 [KAEMPFEROL]	5.60	5.36	1.8	inactive	inactive	
O=c1cc(-c2ccc(O)c(O)c2)oc2cc(O)cc(O)c12 [LUTEOLIN]	5.89	5.26	4.2	inactive	inactive	inhibition [5]: inactive; inhibition (HEK293): inactive; Activity [6]: inactive; Activity [7]: Active; inhibition [8]: Active
O=c1c(O)c(-c2cc(O)c(O)c(O)c2)oc2cc(O)cc(O)c12 [MYRICETIN]	6.15	5.96		inactive	inactive	
O=C1C[C@@H](c2ccc(O)cc2)Oc2cc(O)cc(O)c21 [NARINGENIN]	< 4.52	< 4.52				
O=c1c(O)c(-c2ccc(O)c(O)c2)oc2cc(O)cc(O)c12 [QUERCETIN]		5.64		inactive	inactive	inhibition (HCT-116 [3]): inactive; inhibition [4]: 25%; inhibition [5]: inactive; inhibition (HEK293): inactive; Activity [6]: inactive; Activity [7]: Active; inhibition [8]: Active; inhibition (HCT-116 [14]): inactive; inhibition [9]: inactive
COc1cc(O)c2c(=O)c(O)c(-c3ccc(O)c(O)c3)oc2c1 [RHAMNETIN]	5.74	4.85	> 7.8	inactive	inactive	
